Source: ChEMBL document CHEMBL1156410, “Design and synthesis of a combinatorial chemistry library of 7-acyl, 10-acyl, and 7,10-diacyl analogues of paclitaxel (taxol) using solid phase synthesis” (J Nat Prod, 2002)
≈ marks a conversion by molar mass, not a printed value.

Tests used:
A2780 = assay: Cytotoxicity against human A2780 cells; assay type: functional, cell-based
[1] = Induction of tubulin polymerization by DAPI fluorescence method; conditions: read-out: I50
How it was run: (§1)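 Microplate assay in PMEG buffer (100 mM PIPES, 1 mM MgSO₄, 2 mM EGTA, 0.1 mM GTP, pH 6.9) containing ligand; DAPI final 10 µM, tubulin final 5 µM. Fluorescence followed at 37 °C, excitation 360/40 nm, emission 460/40 nm. Change in fluorescence normalized to the curve of 10 µM paclitaxel standard. Samples in duplicate, triplicate or quadruplicate; concentrations over 2 orders of magnitude tested.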

[2] = Octanol-water partition coefficient, log P in 0.1 N aqueous HCl; assay type: physicochemical
How it was run: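 Compound partitioned between 1-octanol and 0.1 N aqueous HCl with vigorous shaking for 1 h.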

[3] = Induction of tubulin polymerization at 0.1 uM by DAPI fluorescence method relative to control; how it was run: as §1
[4] = Induction of tubulin polymerization at 1 uM by DAPI fluorescence method relative to control; how it was run: as §1
[5] = Induction of tubulin polymerization at 10 uM by DAPI fluorescence method relative to control; how it was run: as §1

Row | Compound | IC50 (A2780) [µg/mL] | IC50 [1] [µM] | logP [2] | Activity [3] [%] | Activity [4] [%] | Activity [5] [%]
1 | CC(=O)O[C@@]12CO[C@@H]1C[C@H](OC(=O)CN1CCN(c3ccccn3)CC1)[C@@]1(C)C(=O)[C@H](O)C3=C(C)[C@@H](OC(=O)[C@H](O)[C@@H](NC(=O)c4ccccc4)c4ccccc4)C[C@@](O)([C@@H](OC(=O)c4ccccc4)[C@H]21)C3(C)C | 0.014 (≈ 0.0138 µM) | 1.65 | 0.155 |  |  | 
2 | CC(=O)O[C@H]1C(=O)[C@@]2(C)[C@H]([C@H](OC(=O)c3ccccc3)[C@]3(O)C[C@H](OC(=O)[C@H](O)[C@@H](NC(=O)c4ccccc4)c4ccccc4)C(C)=C1C3(C)C)[C@]1(OC(C)=O)CO[C@@H]1C[C@@H]2O [PACLITAXEL] | 0.136 (≈ 0.159 µM) | 0.55 | 0.017 | 2.3 | 66 | 100
3 | CC(=O)O[C@@]12CO[C@@H]1C[C@H](OC(=O)CN1CCOCC1)[C@@]1(C)C(=O)[C@H](O)C3=C(C)[C@@H](OC(=O)[C@H](O)[C@@H](NC(=O)c4ccccc4)c4ccccc4)C[C@@](O)([C@@H](OC(=O)c4ccccc4)[C@H]21)C3(C)C | 0.2 (≈ 0.213 µM) | 1.3 |  |  |  | 
4 | CC(=O)O[C@@]12CO[C@@H]1C[C@H](OC(=O)CN1CCN(Cc3ccc4c(c3)OCO4)CC1)[C@@]1(C)C(=O)[C@H](O)C3=C(C)[C@@H](OC(=O)[C@H](O)[C@@H](NC(=O)c4ccccc4)c4ccccc4)C[C@@](O)([C@@H](OC(=O)c4ccccc4)[C@H]21)C3(C)C | 0.02 (≈ 0.0187 µM) | 7.8 |  |  |  | 
